PP1 counter: counter-screen for PP5 inhibitors: inhibitors of human PP1-alpha. P62136. purified PP1alpha, OMFP fluorescence. inhibition, % at 6.7 µM. 0.9% of 320,000 active. AID 2235;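 active means inhibition above the mean inhibition of all tested compounds plus 3 SD, computed separately for each screening campaign, cut at about 15% in these data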
Target sequence (P62136 whole entry, looked up): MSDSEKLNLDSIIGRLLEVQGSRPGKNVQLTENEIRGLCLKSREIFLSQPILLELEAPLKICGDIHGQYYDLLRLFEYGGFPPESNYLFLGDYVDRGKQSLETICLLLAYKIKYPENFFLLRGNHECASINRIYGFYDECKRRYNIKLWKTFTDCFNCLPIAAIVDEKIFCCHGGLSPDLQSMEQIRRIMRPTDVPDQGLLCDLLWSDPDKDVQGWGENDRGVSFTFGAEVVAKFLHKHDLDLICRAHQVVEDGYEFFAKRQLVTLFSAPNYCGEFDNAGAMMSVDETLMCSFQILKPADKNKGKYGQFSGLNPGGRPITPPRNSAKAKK
ZTA counter: counter-screen for EBNA-1 inhibitors: inhibitors of Epstein-Barr virus ZTA; inhibition, % at 11 µM; P03206; AID 2234; 0.15% of 320,000 active; ZTA-DNA binding, fluorescence polarization; in the data active means inhibition above about 33%
NS3 helicase inh: HCV NS3 helicase inhibition; inhibition, % at 10.9 µM; NS3 helicase DNA unwinding, Cy5 molecular beacon fluorescence; 0.56% of 290,000 active;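 active means inhibition above the mean of all tested compounds plus 3 SD, set per campaign, cut at about 35% in these data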;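 further: 0% = DMSO wells and 100% = thioflavine S control wells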
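System: NS3 helicase fragment of HCV / Schedule: 1 h at 25 °C / Control set: DMSO alone as 0% and 110 µM thioflavine S as 100% / Reagent: Cy5/quencher beacon DNA duplex and ATP to start / Technique: Cy5 fluorescence / Replication: singlicate / Evaluation: % inhibition of end-to-start signal ratio versus controls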
core dimer inh: HCV core protein dimerization inhibition | TR-FRET GST/Flag-core106 dimerization, 1536-well | AID 1899 | inhibition, % at 5 µM | 0.33% of 300,000 active;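 active means inhibition above the mean of all tested compounds plus 3 SD, set per screening campaign, cut at about 45% in these data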
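Material: Tagged HCV core106 pair (GST and Flag) | Amount: GST-core106 13.5 nM, Flag-core106 17 nM | Medium: KF-containing HEPES buffer, pH 7.45, DTT, CHAPS, BSA | Reagent: Eu donor and XL665 acceptor anti-tag antibodies | Schedule: 4 h at 22.5 °C | Technique: Time-resolved FRET, ex 340 nm, em 617 and 671 nm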
EBNA-1 inhibitor: blocks EBNA-1 binding to DNA. EBNA-1 DNA binding, fluorescence polarization. 0.34% of 300,000 active. inhibition, % at 14.8 µM; in the data active means inhibition above about 28%
EBNA-1 confirm: EBNA-1 (EBV) inhibition, confirmation; shares compounds with EBNA-1 inhibitor; Recombinant EBNA-1 DBD, Cy5-DNA fluorescence polarization; inhibition, % at 14.8 µM; 35% of 830 active;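 active means mean inhibition across replicates above a set limit taken from the earlier primary screen, cut at about 28% in these data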;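 further: plate controls were EBNA-1 protein with DMSO for no effect and wells lacking EBNA-1 for full effect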
ZTA counter trip: ZTA (EBV) inhibition, triplicate counter-screen. shares compounds with EBNA-1 inhibitor. Zta-ZRE DNA binding, Cy5 fluorescence polarization. inhibition, % at 11.1 µM. 830 tested, under 10 active. AID 2328;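 active means mean inhibition over triplicates above a set limit taken from the primary EBNA-1 screen, cut at about 37% in these data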;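 further: purified full length Zta protein with Cy5 labeled ZRE DNA probe; 0% = Zta with DMSO and 100% = wells lacking Zta protein; inhibitors lower polarization by freeing the labeled DNA probe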
An asterisk follows results filed as active; / = no result shown. An excerpt weighted towards active compounds, which were near 1.9% of everything screened.

SMILES	PP1 counter	ZTA counter	NS3 helicase inh	core dimer inh	EBNA-1 inhibitor	EBNA-1 confirm	ZTA counter trip
O=c1[nH]c(CN2CCN(S(=O)(=O)c3ccc4ccccc4c3)CC2)nc2ccccc12	-1	23	1	9	84*	122*	4
Cc1ccc(-c2c3c(nc4sc(C(N)=O)c(N)c24)CCCC3)o1	-2	0	16	-7	-5	/	/
O=c1oc2ccc(Cl)cc2nc1/C=C(\O)c1ccco1	-2	-2	11	-1	5	/	/
COC(=O)c1cc(=O)nc2sc3ccccc3n12	-8	-1	-2	2	2	/	/
CCn1c(Cc2ccccc2)nnc1SCC(=O)Nc1ccc2c(c1)OCCO2	0	-1	10	3	29*	-1	4
Cc1cc(C)n2nc(C(=O)OCC(=O)c3ccc(F)cc3)nc2n1	-3	-3	/	14	0	/	/
O=C(COc1ccccc1)NCc1ccc(-n2cccc2)cc1	-1	-6	-9	2	92*	42*	16
CC(C)N1C(=O)C(=O)N(CC(=O)N(C)c2ccccc2)C1=O	-4	10	/	/	/	/	/
CC(C)Cc1nnc(NC(=O)C2CCCC2)s1	2	-17	-6	0	-10	/	/
O=S(=O)(NCCOc1ccccc1)c1ccc2ccccc2c1	0	9	-2	-1	31*	14	-2
CC(C)(C)C(=O)NC1CCN(CC(=O)Nc2ccc3c(c2)OCO3)CC1	-1	0	-3	-5	2	/	/
CCOC(=O)c1ccc(Cl)c(NC(=O)c2ccc(-c3ccccc3)cc2)c1	-1	-9	3	4	9	/	/
CC(C)C(=O)Nc1cccc(C(=O)OCC(=O)c2ccc(Cl)cc2Cl)c1	-3	4	-1	2	41*	79*	8
CCc1ccccc1N(C)S(=O)(=O)c1ccc2[nH]cc(C(=O)N3CCc4ccccc43)c(=O)c2c1	14	4	-39	19	28*	3	-1
COc1ccc(-c2nnn(CC(=O)N(Cc3ccccc3Cl)C(C(=O)NCC3CCCO3)c3ccco3)n2)cc1 (stereo not given)	-3	-5	-6	3	2	/	/
CCOCCCn1c(SCC(=O)NCc2ccco2)nc2c(sc3ccccc32)c1=O	12	9	2	7	30*	0	2
CCC(=O)c1ccc(N2CCN(C(=O)COc3ccc(F)cc3)CC2)c(F)c1	0	12	4	2	28*	5	9
COc1cccc(CSc2nc(N)cc(N)n2)c1	-5	0	7	-5	-12	/	/
COc1cc(/C=N/Nc2nnc3c(n2)[nH]c2ccccc23)ccc1O	9	-7	-6	-2	4	/	/
CCc1nnc(NC(=O)CSc2ccc(-c3nc4ccccc4[nH]3)cn2)s1	3	14	-10	12	58*	53*	0
O=C(NCCC1=CCCCC1)C1CCC(CNc2nc(=S)[nH]c3ccccc23)CC1 (stereo not given)	2	8	9	10	32*	24	-4
CCOc1ccc(NC(=O)CN(C)C(=O)/C=C/c2ccc(S(=O)(=O)N3CCCCCC3)cc2)cc1OCC	-2	-1	/	6	33*	14	4
O=C(Cn1cccn1)N1CCCC(N2CCN(c3ccccc3F)CC2)C1 (stereo not given)	-1	3	1	7	-7	/	/
Cc1ccc(S(=O)(=O)NCC2CCC(C(=O)NC3CCCCC3)CC2)cc1 (stereo not given)	0	1	1	-3	49*	39*	3
O=C(NCCc1ccc(Cl)cc1)C1CCC(CNc2nc(=S)[nH]c3ccccc23)CC1 (stereo not given)	6	5	-8	11	30*	32*	0
CCOC(=O)CN(C(=O)CSc1nnc2c(n1)[nH]c1ccccc12)c1ccccc1	-1	4	4	18	40*	-6	-6
Cc1ccc(-c2csc(NC(=O)COC(=O)c3cccc(S(=O)(=O)N4CCOCC4)c3)n2)cc1	0	-6	-7	14	98*	-3	0

Compound activity as filed in PubChem BioAssay.
